Data published in ChEMBL document CHEMBL1121446, “Quantitative structure-pharmacokinetic relationships derived on antibacterial sulfonamides in rats and its comparison to quantitative structure-activity relationships” (J Med Chem, 1980).

How the values were obtained:
Rattus norvegicus [1] = species: Rattus norvegicus; assay: Apparent volume of distribution was determined in rat; format: ADME, organism-based; conditions: in vivo
How it was run: (§1)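 Male Sprague-Dawley rats received the SA sodium salt, 50 mg/kg, into the tail vein within 1 min. Tail-artery blood was sampled over time and plasma separated by centrifugation. Unmetabolized and total SA were assayed by modified Bratton-Marshall before and after hydrolysis of N4 metabolites. ke (or kC,U for unchanged drug) was obtained by computer fitting to a one-compartment model. Vc = dose / extrapolated initial plasma concentration.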

Rattus norvegicus [2] = species: Rattus norvegicus; assay: Affinity for protein binding expressed as association constant in fresh rat serum; format: ADME, organism-based
How it was run: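 Sulfapyridines added to freshly prepared rat serum at 100-600 µmol/L in 100 µmol/L steps. Samples ultracentrifuged 10 h at 45000 rpm (g = 150000), 37 °C. Unbound drug in the top protein-free layer measured photometrically by Bratton-Marshall. Total drug measured before centrifugation, with controls correcting for sedimentation of unbound drug. Bound = total − free; Kassoc from a Scatchard plot.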

[3] = Acid dissociation constant; format: ADME
How it was run: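 pKa of the sulfapyridine acidic NH measured spectrophotometrically.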

[4] = Overall elimination rate in rat; format: ADME, organism-based; conditions: in vivo, read-out: ke (converted); how it was run: as §1
[5] = Half life in rat; format: ADME, organism-based; conditions: in vivo; how it was run: as §1
[6] = Total clearance from the body in rat; format: ADME, organism-based; conditions: in vivo, read-out: ClT
Rattus norvegicus [7] = species: Rattus norvegicus; assay: Metabolic clearance from the body in rat; format: ADME, organism-based; conditions: in vivo
How it was run: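 Metabolic clearance calculated as total clearance minus renal clearance. Plasma levels were measured before and after hydrolysis of N4-acetyl metabolites.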

[8] = First order rate of elimination of unchanged drug in rat; format: ADME, organism-based; conditions: in vivo, read-out: kC,U (converted); how it was run: as §1
[9] = Renal clearance from the body in rat; format: ADME, organism-based, Kidney; conditions: in vivo, read-out: CL_renal
How it was run: (§2)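 Drug solutions were infused into rats at 1.9 mL/h, with plasma and urine concentrations measured simultaneously over time. Clearance = urine concentration × urine volume per minute / plasma concentration. Inulin and PAH clearances were also determined. Urine pH was set with NH4Cl (pH 5-6) or NaHCO3 (pH 7.8), compared with normal pH 6.8.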

[10] = Renal clearance from the body; format: ADME, organism-based, Kidney; conditions: in vivo; read-out: CL_renal; how it was run: as §2
[11] = Half life was determined; format: ADME; conditions: rat

| SMILES | Vc (Rattus norvegicus [1]) [mL] | K ass (Rattus norvegicus [2]) | pKa [3] | k el [4] [s⁻¹] | half-life [5] [h] | clearance [6] [mL/min] | ClM (Rattus norvegicus [7]) [mL/min] | k el [8] [s⁻¹] | CL renal [9] [mL/min] | CL renal [10] [mL/min] | half-life [11] [h] |
| --- | --- | --- | --- | --- | --- | --- | --- | --- | --- | --- | --- |
| Nc1ccc(S(=O)(=O)Nc2ncc(Cl)cc2Cl)cc1 | 99.2 | 12706 l M-1 | 5.98 | 8.89e-06 | 21.6 | 0.05 | 0.03 | 8.33e-06 | 0.05 | – | – |
| Cc1cccc(NS(=O)(=O)c2ccc(N)cc2)n1 | 168.6 | 5129 l M-1 | 9.2 | 0.000102 | – | 1.04 | – | – | – | – | 1.88 |
| Nc1ccc(S(=O)(=O)Nc2ccc(Cl)cn2)cc1 | 185.5 | 25703 l M-1 | 7.04 | 8.89e-06 | 21.6 | 0.099 | 0.04 | 5.56e-06 | 0.06 | – | – |
| Cc1ccc(NS(=O)(=O)c2ccc(N)cc2)nc1 | 234 | 9183 l M-1 | 8.95 | 8.17e-05 | 2.36 | 1.15 | – | – | – | – | – |
| Cc1cnc(NS(=O)(=O)c2ccc(N)cc2)c(C#N)c1 | 89.7 | 10965 l M-1 | 5.35 | 8.83e-05 | 2.18 | 0.47 | – | – | – | – | – |
| Cc1cccnc1NS(=O)(=O)c1ccc(N)cc1 | 131 | 1622 l M-1 | 8.74 | 0.000149 | 1.29 | 1.17 | – | – | – | – | – |
| Nc1ccc(S(=O)(=O)Nc2ccc([N+](=O)[O-])cn2)cc1 | 192.8 | 20417 l M-1 | 5.56 | 1.17e-05 | 16.5 | 0.135 | – | – | – | – | – |
| CN(C)c1ccc(NS(=O)(=O)c2ccc(N)cc2)nc1 | 111.2 | 8511 l M-1 | 9.21 | 9.25e-05 | 2.08 | 0.62 | 0.19 | 6.39e-05 | 0.43 | – | – |
| CCOc1cccnc1NS(=O)(=O)c1ccc(N)cc1 | 98.3 | 4169 l M-1 | 8.2 | 0.000138 | 1.4 | 0.81 | – | – | – | – | – |
| Cc1cc(Cl)cnc1NS(=O)(=O)c1ccc(N)cc1 | 137.9 | – | 7.26 | 2.36e-05 | 8.15 | 0.195 | – | – | – | – | – |
| Nc1ccc(S(=O)(=O)Nc2ccccn2)cc1 [SULFAPYRIDINE] | 229 | 4592 l M-1 | 8.54 | 0.000131 | 1.47 | 1.79 | 0.46 | 9.72e-05 | 1.33 | – | – |

Results, then the compound that gave them:

| Vc (Rattus norvegicus [1]) [mL] | K ass (Rattus norvegicus [2]) | pKa [3] | k el [4] [s⁻¹] | half-life [5] [h] | clearance [6] [mL/min] | ClM (Rattus norvegicus [7]) [mL/min] | k el [8] [s⁻¹] | CL renal [9] [mL/min] | CL renal [10] [mL/min] | half-life [11] [h] | SMILES |
| --- | --- | --- | --- | --- | --- | --- | --- | --- | --- | --- | --- |
| 142.8 | 6606 l M-1 | 9.01 | 0.000161 | 1.19 | 1.38 | – | – | – | – | – | Cc1ccnc(NS(=O)(=O)c2ccc(N)cc2)c1 |
| 183 | 5495 l M-1 | 9.54 | 0.00016 | 1.2 | 1.76 | 0.48 | 0.000117 | 1.28 | – | – | Cc1cc(C)nc(NS(=O)(=O)c2ccc(N)cc2)c1 |
| 90.3 | 13800 l M-1 | 5.78 | 8.89e-06 | 21.6 | 0.048 | 0.02 | 5.56e-06 | – | 0.03 | – | Nc1ccc(S(=O)(=O)Nc2ncc(Br)cc2Br)cc1 |
| 247.1 | – | 6.98 | 7.78e-06 | 24.8 | 0.116 | 0.07 | 2.78e-06 | 0.04 | – | – | Nc1ccc(S(=O)(=O)Nc2ccc(Br)cn2)cc1 |
| 96.7 | 1820 l M-1 | 5.25 | 0.000133 | 1.44 | 0.77 | – | – | – | – | – | N#Cc1cccnc1NS(=O)(=O)c1ccc(N)cc1 |
| 100.3 | 2399 l M-1 | 8.07 | 0.000151 | 1.27 | 0.91 | – | – | – | – | – | COc1cccnc1NS(=O)(=O)c1ccc(N)cc1 |
| 142.6 | 5888 l M-1 | 7.19 | 2.36e-05 | 8.15 | 0.2 | – | – | – | – | – | Cc1cc(Br)cnc1NS(=O)(=O)c1ccc(N)cc1 |
| 147.5 | 13441 l M-1 | 6.8 | 2.22e-05 | 8.66 | 0.2 | – | – | – | – | – | Nc1ccc(S(=O)(=O)Nc2ncccc2Cl)cc1 |
